Columns and labels:
Type in all cases: functional
[1] = test system: Aspergillus flavus; test: Antifungal activity against Aspergillus flavus ATCC 9170 after 48 hrs by broth microdilution technique; conditions: ATCC 9170, 48 h
Outline: (§1)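 CLSI broth microdilution: M-27 A2 for yeasts and M-38 A for filamentous fungi. Medium is RPMI-1640 buffered to pH 7.0 with MOPS. Compound is diluted twofold from 250 to 0.98, final DMSO ≤2%. Inoculum is 1–5 × 10³ CFU/mL. Plates are incubated at 35 °C in a moist, dark chamber and read visually at 48 h. MIC100 is the lowest concentration giving total growth inhibition versus drug-free control.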

[2] = test system: Aspergillus niger; test: Antifungal activity against Aspergillus niger ATCC 9029 after 48 hrs by broth microdilution technique; conditions: ATCC 9029, 48 h; outline: as §1
[3] = test system: Candida albicans; test: Antimicrobial activity against Candida albicans ATCC 10231 at 6.25 ug/ml after 24 hrs; conditions: ATCC 10231, 24 h
Outline: (§2)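 Growth-inhibition microplate test. Strains are grown on Sabouraud-chloramphenicol agar for 48 h at 30 °C, and inoculum is added to RPMI-1640 containing compound at a final 100–6.25, with DMSO ≤2%. Each strain has a growth control (same DMSO, no compound) and a sterility control.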

[4] = test system: Candida albicans; test: Antimicrobial activity against Candida albicans C126 isolate at 6.25 ug/ml after 24 hrs; outline: as §2
[5] = test system: Candida albicans; test: Antimicrobial activity against Candida albicans C127 isolate at 6.25 ug/ml after 24 hrs; conditions: C127, 24 h; outline: as §2
[6] = test system: Candida albicans; test: Antimicrobial activity against Candida albicans C128 isolate at 6.25 ug/ml after 24 hrs; outline: as §2
[7] = test system: Cryptococcus neoformans; test: Antimicrobial activity against Cryptococcus neoformans IM 972724 isolate at 6.25 ug/ml after 48 hrs
Outline: (§3)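 Clinical Cryptococcus isolates kept on Sabouraud-dextrose agar slopes; inoculum 1–5 × 10³ CFU/mL. Quinoline DMSO stocks were diluted in RPMI-1640 to final 100–6.25 µg/mL, with DMSO ≤2%. An equal volume of inoculum was added (200 µL per well). Run in triplicate.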

[8] = test system: Candida albicans; test: Antimicrobial activity against Candida albicans C129 isolate at 6.25 ug/ml after 24 hrs; outline: as §2
[9] = test system: Candida albicans; test: Antimicrobial activity against Candida albicans C130 isolate at 6.25 ug/ml after 24 hrs; outline: as §2
[10] = test system: Nakaseomyces glabratus; test: Antimicrobial activity against Candida glabrata C115 isolate at 6.25 ug/ml after 24 hrs
Outline: (§4)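 Percent growth inhibition in 96-well microplates. Compound stocks in DMSO (≤2%) were diluted in RPMI-1640 to final 100–6.25 µg/mL, and 100 µL inoculum was added (final 200 µL). Controls were a growth well (inoculum with matching DMSO, no compound) and a sterility well (no inoculum). Inhibition was calculated against growth and sterility wells.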

[11] = test system: Candida tropicalis; test: Antimicrobial activity against Candida tropicalis C131 isolate at 6.25 ug/ml after 24 hrs; outline: as §4
[12] = test system: Candida parapsilosis; test: Antimicrobial activity against Candida parapsilosis C124 isolate at 6.25 ug/ml after 24 hrs; conditions: Lodderomyces parapsilosis; outline: as §4
[13] = test system: Pichia kudriavzevii; test: Antimicrobial activity against Candida krusei C117 isolate at 6.25 ug/ml after 24 hrs; outline: as §4
[14] = test system: Cryptococcus neoformans; test: Antimicrobial activity against Cryptococcus neoformans IM 042074 isolate at 6.25 ug/ml after 48 hrs; outline: as §4
[15] = test system: Cryptococcus neoformans; test: Antimicrobial activity against Cryptococcus neoformans IM 983036 isolate at 6.25 ug/ml after 48 hrs; outline: as §3
[16] = test system: Cryptococcus neoformans; test: Antimicrobial activity against Cryptococcus neoformans IM 00319 isolate at 6.25 ug/ml after 48 hrs; outline: as §4
[17] = test system: Cryptococcus neoformans; test: Antimicrobial activity against Cryptococcus neoformans IM 972751 isolate at 6.25 ug/ml after 48 hrs; outline: as §3
[18] = test system: Cryptococcus neoformans; test: Antimicrobial activity against Cryptococcus neoformans IM 031631 isolate at 6.25 ug/ml after 48 hrs; outline: as §4
[19] = test system: Cryptococcus neoformans; test: Antimicrobial activity against Cryptococcus neoformans IM 031706 isolate at 6.25 ug/ml after 48 hrs; outline: as §4
[20] = test system: Cryptococcus neoformans; test: Antimicrobial activity against Cryptococcus neoformans IM 961951 isolate at 6.25 ug/ml after 48 hrs; outline: as §3
[21] = test system: Cryptococcus neoformans; test: Antimicrobial activity against Cryptococcus neoformans ATCC 32264 at 6.25 ug/ml after 48 hrs; conditions: ATCC 32264, 48 h; outline: as §4
[22] = test system: Cryptococcus neoformans; test: Antimicrobial activity against Cryptococcus neoformans IM 983040 isolate at 6.25 ug/ml after 48 hrs; outline: as §3
[23] = test system: Cryptococcus neoformans; test: Antimicrobial activity against Cryptococcus neoformans IM 052470 isolate at 6.25 ug/ml after 48 hrs; outline: as §4
[24] = test system: Candida albicans; test: Antifungal activity against Candida albicans ATCC 10231 after 48 hrs by broth microdilution technique; conditions: ATCC 10231, 48 h; outline: as §1
[25] = test system: Saccharomyces cerevisiae; test: Antifungal activity against Saccharomyces cerevisiae ATCC 9763 after 48 hrs by broth microdilution technique; conditions: ATCC 9763, 48 h; outline: as §1
[26] = test system: Cryptococcus neoformans; test: Antifungal activity against Cryptococcus neoformans ATCC 32264 after 48 hrs by broth microdilution technique; conditions: ATCC 32264, 48 h; outline: as §1
[27] = test system: Aspergillus fumigatus; test: Antifungal activity against Aspergillus fumigatus ATTC 26934 after 48 hrs by broth microdilution technique; outline: as §1
[28] = test system: Nannizzia gypsea; test: Antifungal activity against Microsporum gypseum C115 after 48 hrs by broth microdilution technique; outline: as §1
[29] = test system: Trichophyton rubrum; test: Antifungal activity against Trichophyton rubrum C110 after 48 hrs by broth microdilution technique; outline: as §1
[30] = test system: Trichophyton mentagrophytes; test: Antifungal activity against Trichophyton mentagrophytes ATCC 9972 after 48 hrs by broth microdilution technique; conditions: ATCC 9972, 48 h; outline: as §1
[31] = test system: Trichophyton rubrum; test: Antifungal activity against Trichophyton rubrum C133 isolate; conditions: read-out: MIC100
[32] = test system: Trichophyton rubrum; test: Antifungal activity against Trichophyton rubrum C135 isolate; conditions: read-out: MIC100
[33] = test system: Trichophyton rubrum; test: Antifungal activity against Trichophyton rubrum C136 isolate; conditions: read-out: MIC100
[34] = test system: Trichophyton rubrum; test: Antifungal activity against Trichophyton rubrum C137 isolate; conditions: read-out: MIC100
[35] = test system: Trichophyton mentagrophytes; test: Antifungal activity against Trichophyton mentagrophytes C131 isolate; conditions: read-out: MIC100
[36] = test system: Trichophyton mentagrophytes; test: Antifungal activity against Trichophyton mentagrophytes C132 isolate; conditions: read-out: MIC100
[37] = test system: Trichophyton mentagrophytes; test: Antifungal activity against Trichophyton mentagrophytes C364 isolate; conditions: read-out: MIC100
[38] = test system: Trichophyton mentagrophytes; test: Antifungal activity against Trichophyton mentagrophytes C539 isolate; conditions: read-out: MIC100
[39] = test system: Trichophyton mentagrophytes; test: Antifungal activity against Trichophyton mentagrophytes C943 isolate; conditions: read-out: MIC100

C[C@@H]1[C@H](O)[C@@H](C)/C=C/C=C/C=C/C=C/C=C/C=C/C=C/[C@H](O[C@@H]2O[C@H](C)[C@@H](O)[C@H](N)[C@@H]2O)C[C@@H]2O[C@](O)(C[C@@H](O)C[C@@H](O)[C@H](O)CC[C@@H](O)C[C@@H](O)CC(=O)O[C@H]1C)C[C@H](O)[C@H]2C(=O)O [AMPHOTERICIN B]
0.25 µg/mL: MIC [26]
1 µg/mL: MIC [24]
100%: inhibition at 6.25 µg/mL [3] | inhibition at 6.25 µg/mL [4] | inhibition at 6.25 µg/mL [5] | inhibition at 6.25 µg/mL [6] | inhibition at 6.25 µg/mL [7] | inhibition at 6.25 µg/mL [8] | inhibition at 6.25 µg/mL [9] | inhibition at 6.25 µg/mL [10] | inhibition at 6.25 µg/mL [11] | inhibition at 6.25 µg/mL [12] | inhibition at 6.25 µg/mL [13] | inhibition at 6.25 µg/mL [14] | inhibition at 6.25 µg/mL [15] | inhibition at 6.25 µg/mL [16] | inhibition at 6.25 µg/mL [17] | inhibition at 6.25 µg/mL [18] | inhibition at 6.25 µg/mL [19] | inhibition at 6.25 µg/mL [20] | inhibition at 6.25 µg/mL [21] | inhibition at 6.25 µg/mL [22] | inhibition at 6.25 µg/mL [23]
0.5 µg/mL: MIC [1] | MIC [2] | MIC [25] | MIC [27]

CC(=O)N1CCN(c2ccc(OCC3COC(Cn4ccnc4)(c4ccc(Cl)cc4Cl)O3)cc2)CC1 (centres undefined) [KETOCONAZOLE]
0.125 µg/mL: MIC [27]
0.5 µg/mL: MIC [1] | MIC [24] | MIC [25]
100%: inhibition at 6.25 µg/mL [3] | inhibition at 6.25 µg/mL [4] | inhibition at 6.25 µg/mL [5] | inhibition at 6.25 µg/mL [6] | inhibition at 6.25 µg/mL [7] | inhibition at 6.25 µg/mL [8] | inhibition at 6.25 µg/mL [9] | inhibition at 6.25 µg/mL [10] | inhibition at 6.25 µg/mL [11] | inhibition at 6.25 µg/mL [12] | inhibition at 6.25 µg/mL [13] | inhibition at 6.25 µg/mL [14] | inhibition at 6.25 µg/mL [15] | inhibition at 6.25 µg/mL [16] | inhibition at 6.25 µg/mL [17] | inhibition at 6.25 µg/mL [18] | inhibition at 6.25 µg/mL [19] | inhibition at 6.25 µg/mL [20] | inhibition at 6.25 µg/mL [21] | inhibition at 6.25 µg/mL [22] | inhibition at 6.25 µg/mL [23]
0.25 µg/mL: MIC [2] | MIC [26]
0.025 µg/mL: MIC ([29]; read-out: MIC) | MIC [30]
0.05 µg/mL: MIC [28]

CN(C/C=C/C#CC(C)(C)C)Cc1cccc2ccccc12 [TERBINAFINE]
0.012 µg/mL: MIC [34]
0.04 µg/mL: MIC [28] | MIC [30]
0.01 µg/mL: MIC ([29]; read-out: MIC100)
0.006 µg/mL: MIC [31] | MIC [32] | MIC [33] | MIC [35] | MIC [36] | MIC [37] | MIC [38] | MIC [39]
